# From ChEMBL document CHEMBL1142796 (Bioorg Med Chem Lett, 2005)
# Key:
# [1] = molecular target: Neuronal acetylcholine receptor; alpha4/beta2 (Rattus norvegicus) (UniProt P09483+P12390); assay: Maximal response against rat alpha4-beta2 nicotinic acetylcholine receptor; assay type: protein-complex assay
# How it was run: (§1)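 Rat α4β2 expressed in Xenopus oocytes, two-electrode voltage clamp at −60 mV, perfused at 4 ml/min. Controls were 10 μM ACh applied for 8 s with 241 s washout, given as two controls, then drug, then a control. Peak current was normalized to the preceding ACh control and rescaled to the ACh maximum.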
# [2] = molecular target: T1, Neuronal acetylcholine receptor; alpha4/beta2 (Rattus norvegicus, UniProt P09483+P12390); assay: Effective concentration against rat alpha4-beta2 nicotinic acetylcholine receptor; assay type: protein-complex assay
# How it was run: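 Rat α4β2 expressed in Xenopus oocytes, two-electrode voltage clamp at −60 mV, perfused at 4 ml/min. Peak current was normalized to the preceding ACh control and rescaled to the ACh maximum.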
# [3] = molecular target: Neuronal acetylcholine receptor subunit alpha-7 (Rattus norvegicus) (UniProt Q05941); assay: Maximal response against rat alpha-7 nicotinic acetylcholine receptor
# How it was run: as §1, with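 “α7” for “α4β2”, “2” for “4”, “300” for “10”, “12” for “8”, “181” for “241”, “Net-charge responses were” for “Peak current was”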
# [4] = molecular target: T2, Neuronal acetylcholine receptor subunit alpha-7 (Rattus norvegicus, UniProt Q05941); assay: Inhibition of [3H]-MLA binding to alpha-7 nicotinic acetylcholine receptor of rat brain membrane
# [5] = molecular target: Neuronal acetylcholine receptor; alpha3/beta4 (Rattus norvegicus) (UniProt P04757+P12392); assay: Maximal response against rat alpha3-beta4 nicotinic acetylcholine receptor; assay type: protein-complex assay
# How it was run: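 Rat α3β4 expressed in Xenopus oocytes, two-electrode voltage clamp at −60 mV, perfused at 4 ml/min. Controls were 100 μM ACh applied for 8 s with 241 s washout, given as two controls, then drug, then a control. Peak current was normalized to the preceding ACh control and rescaled to the ACh maximum.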
# [6] = molecular target: T2, Neuronal acetylcholine receptor subunit alpha-7; assay: Effective concentration against rat alpha-7 nicotinic acetylcholine receptor
# How it was run: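 Rat α7 expressed in Xenopus oocytes, two-electrode voltage clamp at −60 mV, perfused at 2 ml/min. Net-charge responses were normalized to the preceding ACh control and rescaled to the ACh maximum.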
# [7] = molecular target: Neuronal acetylcholine receptor; alpha3/beta4 (Rattus norvegicus, UniProt P04757+P12392); assay: Effective concentration against rat alpha3-beta4 nicotinic acetylcholine receptor; assay type: protein-complex assay
# How it was run: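 Rat α3β4 expressed in Xenopus oocytes, two-electrode voltage clamp at −60 mV, perfused at 4 ml/min. Peak current was normalized to the preceding ACh control and rescaled to the ACh maximum.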
# [8] = molecular target: T1, Neuronal acetylcholine receptor; alpha4/beta2; assay: Inhibition of [3H]nicotine binding to alpha4-beta2 nicotinic acetylcholine receptor of rat brain membrane
# [9] = molecular target: T2, Neuronal acetylcholine receptor subunit alpha-7; assay: Inhibition of [3H]MLA binding to rat alpha7 nicotinic acetylcholine receptor
# [10] = molecular target: T2, Neuronal acetylcholine receptor subunit alpha-7; assay: Effective concentration against rat alpha7 nicotinic acetylcholine receptor
# How it was run: as §1, with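 “α7” for “α4β2”, “2” for “4”, “300” for “10”, “12” for “8”, “181” for “241”, “Net-charge responses were” for “Peak current was”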
# Neuronal acetylcholine receptor subunit alpha-7 (Rattus norvegicus), sequence (Q05941 whole entry): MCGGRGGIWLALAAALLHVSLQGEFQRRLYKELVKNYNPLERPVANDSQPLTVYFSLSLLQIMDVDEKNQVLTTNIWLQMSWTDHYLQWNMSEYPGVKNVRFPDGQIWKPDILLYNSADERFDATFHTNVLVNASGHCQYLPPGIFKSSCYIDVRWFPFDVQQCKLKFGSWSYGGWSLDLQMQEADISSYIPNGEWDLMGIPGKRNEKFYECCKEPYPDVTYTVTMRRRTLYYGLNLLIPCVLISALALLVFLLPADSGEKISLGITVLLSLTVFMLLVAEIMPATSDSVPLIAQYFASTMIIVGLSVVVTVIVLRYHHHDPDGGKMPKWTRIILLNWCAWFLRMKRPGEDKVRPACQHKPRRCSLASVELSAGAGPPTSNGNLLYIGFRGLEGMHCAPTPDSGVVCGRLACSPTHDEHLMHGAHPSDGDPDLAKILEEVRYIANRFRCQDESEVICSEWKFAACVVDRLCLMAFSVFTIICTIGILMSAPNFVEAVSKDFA
# T2 sequence (Q05941 whole entry): as above
# T1 sequence (P09483 whole entry, the tested form may be a part): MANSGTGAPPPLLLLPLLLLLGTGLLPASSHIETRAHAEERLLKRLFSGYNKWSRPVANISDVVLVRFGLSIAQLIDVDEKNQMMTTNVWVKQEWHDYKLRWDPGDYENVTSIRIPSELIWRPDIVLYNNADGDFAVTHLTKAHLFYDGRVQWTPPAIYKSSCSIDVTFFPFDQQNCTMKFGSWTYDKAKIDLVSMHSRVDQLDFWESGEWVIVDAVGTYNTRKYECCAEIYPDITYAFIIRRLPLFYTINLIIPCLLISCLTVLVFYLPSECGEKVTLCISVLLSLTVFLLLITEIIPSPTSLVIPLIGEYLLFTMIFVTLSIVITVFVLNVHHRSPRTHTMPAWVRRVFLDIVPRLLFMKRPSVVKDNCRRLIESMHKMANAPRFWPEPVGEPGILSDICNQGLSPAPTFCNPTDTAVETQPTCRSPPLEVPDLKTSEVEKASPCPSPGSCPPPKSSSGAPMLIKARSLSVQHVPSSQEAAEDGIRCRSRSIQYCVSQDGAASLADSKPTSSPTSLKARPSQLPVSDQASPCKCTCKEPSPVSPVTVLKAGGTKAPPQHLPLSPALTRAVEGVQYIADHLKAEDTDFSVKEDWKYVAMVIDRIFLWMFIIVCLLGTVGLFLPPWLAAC
# T1 sequence (P12390 whole entry, the tested form may be a part): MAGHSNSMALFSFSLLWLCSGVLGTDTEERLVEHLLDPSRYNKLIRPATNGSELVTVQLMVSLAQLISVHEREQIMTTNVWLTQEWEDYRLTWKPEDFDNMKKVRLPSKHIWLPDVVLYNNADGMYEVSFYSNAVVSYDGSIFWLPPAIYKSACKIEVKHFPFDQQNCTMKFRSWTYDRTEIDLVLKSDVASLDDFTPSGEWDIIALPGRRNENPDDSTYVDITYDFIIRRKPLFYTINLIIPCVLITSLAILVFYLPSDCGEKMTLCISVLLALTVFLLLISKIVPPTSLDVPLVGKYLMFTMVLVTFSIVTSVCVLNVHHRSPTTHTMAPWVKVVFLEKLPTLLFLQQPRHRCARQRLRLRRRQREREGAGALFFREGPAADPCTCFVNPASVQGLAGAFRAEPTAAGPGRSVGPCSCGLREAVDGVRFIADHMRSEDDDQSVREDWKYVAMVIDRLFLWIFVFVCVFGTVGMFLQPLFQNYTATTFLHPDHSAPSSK
# Neuronal acetylcholine receptor; alpha3/beta4, sequence (P04757 whole entry, the tested form may be a part): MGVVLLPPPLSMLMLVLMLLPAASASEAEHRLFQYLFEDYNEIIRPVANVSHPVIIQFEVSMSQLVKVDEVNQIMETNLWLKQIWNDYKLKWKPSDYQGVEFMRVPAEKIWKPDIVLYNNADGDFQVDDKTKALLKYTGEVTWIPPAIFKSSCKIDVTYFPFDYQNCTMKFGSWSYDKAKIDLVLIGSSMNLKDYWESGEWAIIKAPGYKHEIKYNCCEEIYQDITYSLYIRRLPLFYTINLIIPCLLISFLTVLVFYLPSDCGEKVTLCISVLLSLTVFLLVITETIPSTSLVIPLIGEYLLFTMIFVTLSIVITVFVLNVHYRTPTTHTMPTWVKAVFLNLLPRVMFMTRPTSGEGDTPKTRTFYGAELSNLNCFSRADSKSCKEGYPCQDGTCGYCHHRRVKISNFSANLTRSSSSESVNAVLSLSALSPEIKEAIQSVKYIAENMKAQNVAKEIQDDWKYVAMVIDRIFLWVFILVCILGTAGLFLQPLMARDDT
# Neuronal acetylcholine receptor; alpha3/beta4, sequence (P12392 whole entry, the tested form may be a part): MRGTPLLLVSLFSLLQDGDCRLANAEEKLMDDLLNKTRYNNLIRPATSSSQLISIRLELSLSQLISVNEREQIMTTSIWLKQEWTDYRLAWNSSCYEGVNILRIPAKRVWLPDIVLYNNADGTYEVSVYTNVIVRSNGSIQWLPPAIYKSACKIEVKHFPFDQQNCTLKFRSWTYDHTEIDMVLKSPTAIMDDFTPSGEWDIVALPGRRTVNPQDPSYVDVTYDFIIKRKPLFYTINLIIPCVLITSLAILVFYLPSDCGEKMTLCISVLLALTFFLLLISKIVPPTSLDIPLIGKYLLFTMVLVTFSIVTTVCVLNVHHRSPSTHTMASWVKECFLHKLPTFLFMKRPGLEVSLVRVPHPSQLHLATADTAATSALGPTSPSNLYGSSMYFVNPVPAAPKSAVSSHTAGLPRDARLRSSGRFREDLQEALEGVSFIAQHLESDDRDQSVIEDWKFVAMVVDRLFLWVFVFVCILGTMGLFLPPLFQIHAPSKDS
Structure (SMILES),Imax [1],EC50 [2],Imax [3],Ki [4],Imax [5],EC50 [6],EC50 [7],Ki [8],Ki [9],EC50 [10]
CN1CCC[C@H]1c1ccc[n+]([BH2-]C#N)c1,0.05,150 µM,0.15,15.2 µM,0.06,21 µM,28 µM,0.041 µM,–,–
CN1CC[C@@H]2CCc3cc[n+]([BH2-]C#N)cc3[C@@H]21,–,–,0.26,–,–,20 µM,–,0.6 µM,2.4 µM,–
CN1CC[C@H]2CCc3ncccc3[C@H]21,–,–,–,–,–,–,–,12.2 µM,–,–
CN1CCC[C@H]1c1cccnc1,0.17,–,0.6,–,0.69,–,–,–,–,–
CN1CC[C@@H]2CCc3ccncc3[C@@H]21,–,–,0.11,–,–,–,–,0.4 µM,–,44 µM
